In ChEMBL document CHEMBL1157609, “Discovery of vaniprevir (MK-7009), a macrocyclic hepatitis C virus NS3/4a protease inhibitor” (J Med Chem, 2010):

Tests used:
Hepatitis C virus [1] = assay: Antiviral activity against HCV Con1 infected in human HuH7 cells assessed as inhibition of viral replication after 24 hrs by replicon assay in presence of 50% normal human serum; type: functional, organism-based, Hepacivirus hominis; settings: Con1, Huh-7, 24 h
Summary of the method: (§1)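 Huh-7 cells stably carrying a bicistronic replicon (1b con1 or 2a JFH) seeded at 20000 cells/well and held 24 h at 37 °C/5% CO2 in DMEM with 10% FBS or 50% NHS. Compound added in DMSO (1% final) for a further 24 h. Cells fixed and permeabilized. Replicon RNA quantified by in situ hybridization of a radiolabeled neomycin-resistance probe (50 °C, 18 h), followed by RNase A treatment.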

[2] = Drug level in Sprague-Dawley rat liver at 5 mg/kg, po after 4 hrs by LC/MS analysis; type: ADME, organism-based; set-up: dose 5 mg/kg, route oral; settings: read-out: Drug uptake
Summary of the method: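 Rats given a single oral dose as a PEG400 solution (2.0 mL/kg). Liver collected at the terminal time point and homogenized in buffer. Drug extracted liquid-liquid and quantified by LC/MS against standards and QCs.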

[3] = Inhibition of HCV1b BK full length NS3/4A protease expressed in Escherichia coli after 1 hr by time-resolved fluorescence assay; set-up: species or system Hepatitis C virus (isolate BK)
Summary of the method: (§2)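 Full-length NS3/4A (1b BK or 2a JFH) purified from E. coli. TRF peptide substrate added at 100 nM final. Reaction run 1 h at RT, then quenched with 500 mM MES pH 5.5. Read at ex 340/em 615 nm with 400 μs delay. Ki from a four-parameter fit.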

Hepatitis C virus [4] = assay: Antiviral activity against HCV Con1 infected in human HuH7 cells assessed as inhibition of viral replication after 24 hrs by replicon assay in presence of 10% fetal bovine serum; type: functional, organism-based, Hepacivirus hominis; settings: Con1, Huh-7, 24 h; summary of the method: as §1
Hepatitis C virus [5] = assay: Antiviral activity against HCV JFH-1 infected in human HuH7 cells assessed as inhibition of viral replication after 24 hrs by replicon assay in presence of 10% fetal bovine serum; type: functional, organism-based, Hepacivirus hominis; settings: JFH-1, Huh-7, 24 h; summary of the method: as §1
[6] = Inhibition of HCV JFH-1 full length NS3/4A protease expressed in Escherichia coli after 1 hr by time-resolved fluorescence assay; set-up: species or system Hepatitis C virus JFH-1; summary of the method: as §2
[7] = Drug level in Sprague-Dawley rat liver at 5 mg/kg, po after 24 hrs by LC/MS analysis; type: ADME, organism-based; set-up: dose 5 mg/kg, route oral; settings: read-out: Drug uptake
Summary of the method: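 Single oral dose given as a PEG400 solution (2.0 mL/kg). Liver was collected at the terminal time point, homogenized in buffer, and processed by liquid-liquid extraction. Drug was quantified by LC/MS against standards and QCs.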

[8] = AUC in Beagle dog at 5 mg/kg, po by LC/MS analysis; type: ADME, organism-based, Canis lupus familiaris; set-up: dose 5 mg/kg, route oral; settings: plasma
[9] = Drug level in Beagle dog liver at 5 mg/kg, po after 2 hrs by LC/MS analysis; type: ADME, organism-based, Canis lupus familiaris; set-up: dose 5 mg/kg, route oral; settings: read-out: Drug uptake
[10] = Drug level in Beagle dog liver at 5 mg/kg, po after 24 hrs by LC/MS analysis; type: ADME, organism-based, Canis lupus familiaris; set-up: dose 5 mg/kg, route oral; settings: read-out: Drug uptake
[11] = AUC in monkey at 5 mg/kg, po by LC/MS analysis; type: ADME, organism-based, Macaca mulatta; set-up: dose 5 mg/kg, route oral; settings: rhesus monkey, plasma
[12] = Drug level in monkey liver at 5 mg/kg, po after 2 hrs by LC/MS analysis; type: ADME, organism-based, Macaca mulatta; set-up: dose 5 mg/kg, route oral; settings: rhesus monkey, read-out: Drug uptake
[13] = AUC in chimpanzee at 10 mg/kg, po by LC/MS analysis; type: ADME, organism-based, Pan troglodytes; set-up: dose 10 mg/kg, route oral; settings: plasma
Summary of the method: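 Two chimpanzees dosed orally by voluntary ingestion in a chocolate milk vehicle (0.67 mL/kg). Blood sampled at multiple times up to 24 h. Plasma analysed by liquid-liquid extraction and LC/MS against standards and QCs. Pharmacokinetic parameters calculated from the concentration data.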

| SMILES | IC50 (Hepatitis C virus [1]) | concentration at 4 h [2] | Ki [3] | IC50 (Hepatitis C virus [4]) | IC50 (Hepatitis C virus [5]) | Ki [6] | concentration at 24 h [7] | AUC [8] | concentration at 2 h [9] | concentration at 24 h [10] | AUC [11] | concentration at 2 h [12] | AUC [13] |
| --- | --- | --- | --- | --- | --- | --- | --- | --- | --- | --- | --- | --- | --- |
| C=C[C@@H]1C[C@]1(NC(=O)[C@@H]1C[C@@H]2CN1C(=O)[C@H](C(C)C)NC(=O)OCCC/C=C/c1cccc3c1CN(C3)C(=O)O2)C(=O)NS(=O)(=O)C1CC1 | 28 nM | 440 nM | 0.04 nM | 12 nM | – | – | – | – | – | – | – | – | – |
| CC[C@@H]1C[C@]1(NC(=O)[C@@H]1C[C@@H]2CN1C(=O)[C@H](C(C)(C)C)NC(=O)OCCCCCc1cccc3c1CN(C3)C(=O)O2)C(=O)NS(=O)(=O)C1CC1 | 35 nM | 10700 nM | 0.18 nM | 10 nM | 140 nM | 4 nM | – | – | – | – | – | – | – |
| C=C[C@@H]1C[C@]1(NC(=O)[C@@H]1C[C@@H]2CN1C(=O)[C@H](C1(C)CCCCC1)NC(=O)OCCC/C=C/c1cccc3c1CN(C3)C(=O)O2)C(=O)NS(=O)(=O)C1CC1 | 38 nM | 1600 nM | 0.06 nM | 4 nM | – | – | – | – | – | – | – | – | – |
| C=C[C@@H]1C[C@]1(NC(=O)[C@@H]1C[C@@H]2CN1C(=O)[C@H](C(C)(C)C)NC(=O)OCCCCC/C=C/c1cccc3c1CN(C3)C(=O)O2)C(=O)NS(=O)(=O)C1CC1 | 23 nM | 140 nM | < 0.02 nM | 3 nM | – | – | – | – | – | – | – | – | – |
| C=C[C@@H]1C[C@]1(NC(=O)[C@@H]1C[C@@H]2CN1C(=O)[C@H](C(C)(C)C)NC(=O)OCCC/C=C/c1cccc3c1CCN(C3)C(=O)O2)C(=O)NS(=O)(=O)C1CC1 | 2900 nM | – | 8.3 nM | 730 nM | – | – | – | – | – | – | – | – | – |
| C=C[C@@H]1C[C@]1(NC(=O)[C@@H]1C[C@@H]2CN1C(=O)[C@H](C(C)(C)C)NC(=O)OCC/C=C/c1cccc3c1CN(C3)C(=O)O2)C(=O)NS(=O)(=O)C1CC1 | 390 nM | – | 0.1 nM | 16 nM | – | – | – | – | – | – | – | – | – |
| C=C[C@@H]1C[C@]1(NC(=O)[C@@H]1C[C@@H]2CN1C(=O)[C@H](C(C)(C)C)NC(=O)OCCC/C=C/c1cccc(c1)CN(C)C(=O)O2)C(=O)NS(=O)(=O)C1CC1 | 42 nM | 450 nM | 0.14 nM | 28 nM | – | – | – | – | – | – | – | – | – |
| C=C[C@@H]1C[C@]1(NC(=O)[C@@H]1C[C@@H]2CN1C(=O)[C@H](C(C)(C)C)NC(=O)OCCC/C=C/c1ccccc1CN(C)C(=O)O2)C(=O)NS(=O)(=O)C1CC1 | 610 nM | – | 1.6 nM | 98 nM | – | – | – | – | – | – | – | – | – |
| C=C[C@@H]1C[C@]1(NC(=O)[C@@H]1C[C@@H]2CN1C(=O)[C@H](C(C)(C)C)NC(=O)OCCC/C=C/c1cccc3c1CN(C3)C(=O)O2)C(=O)NS(=O)(=O)C1CC1 | 32 nM | 910 nM | 0.05 nM | 7 nM | 150 nM | 2.6 nM | – | – | – | – | – | – | – |
| C=C[C@@H]1C[C@]1(NC(=O)[C@@H]1C[C@@H]2CN1C(=O)[C@H](C(C)(C)C)NC(=O)OCCC/C=C/c1cccc3c1CN(CC3)C(=O)O2)C(=O)NS(=O)(=O)C1CC1 | 140 nM | 3500 nM | 0.15 nM | 26 nM | – | – | – | – | – | – | – | – | – |
| C=C[C@@H]1C[C@]1(NC(=O)[C@@H]1C[C@@H]2CN1C(=O)[C@H](C1CCCCC1)NC(=O)OCCC/C=C/c1cccc3c1CN(C3)C(=O)O2)C(=O)NS(=O)(=O)C1CC1 | 24 nM | 2800 nM | 0.02 nM | 3 nM | – | – | – | – | – | – | – | – | – |
| C=C[C@@H]1C[C@]1(NC(=O)[C@@H]1C[C@@H]2CN1C(=O)[C@H](CCCC)NC(=O)OCCC/C=C/c1cccc3c1CN(C3)C(=O)O2)C(=O)NS(=O)(=O)C1CC1 | 26 nM | 460 nM | 0.05 nM | 6 nM | – | – | – | – | – | – | – | – | – |
| C=C[C@@H]1C[C@]1(NC(=O)[C@@H]1C[C@@H]2CN1C(=O)[C@H](C1CCCC1)NC(=O)OCCC/C=C/c1cccc3c1CN(C3)C(=O)O2)C(=O)NS(=O)(=O)C1CC1 | 23 nM | – | 0.04 nM | 4 nM | – | – | – | – | – | – | – | – | – |
| C=C[C@@H]1C[C@]1(NC(=O)[C@@H]1C[C@@H]2CN1C(=O)[C@H](C(C)(C)C)NC(=O)OCCCC/C=C/c1cccc3c1CN(C3)C(=O)O2)C(=O)NS(=O)(=O)C1CC1 | 19 nM | 230 nM | 0.03 nM | 5 nM | – | – | – | – | – | – | – | – | – |
| C=C[C@@H]1C[C@]1(NC(=O)[C@@H]1C[C@@H]2CN1C(=O)[C@H](C(C)(C)C)NC(=O)OCCCCCc1cccc3c1CN(C3)C(=O)O2)C(=O)NS(=O)(=O)C1CC1 | 27 nM | 520 nM | 0.04 nM | 7 nM | 66 nM | 0.9 nM | – | – | – | – | – | – | – |
| CC[C@@H]1C[C@]1(NC(=O)[C@@H]1C[C@@H]2CN1C(=O)[C@H](C(C)(C)C)NC(=O)OCCC/C=C/c1cccc3c1CN(C3)C(=O)O2)C(=O)NS(=O)(=O)C1CC1 | 110 nM | 3800 nM | 0.45 nM | 29 nM | 720 nM | 19 nM | – | – | – | – | – | – | – |
| CC[C@@H]1C[C@]1(NC(=O)[C@@H]1C[C@@H]2CN1C(=O)[C@H](C(C)(C)C)NC(=O)OCC(C)(C)CCCCc1cccc3c1CN(C3)C(=O)O2)C(=O)NS(=O)(=O)C1CC1 [VANIPREVIR] | 19 nM | 9900 nM | 0.05 nM | 3 nM | 9 nM | 0.9 nM | 400 nM | 1.2 µM·h | 34000 nM | 500 nM | 0.05 µM·h | 3000 nM | 5.2 µM·h |
